Paper PMC7468331 (Acta Pharmacologica Sinica, 2019)

System: HFD-induced obese mice
Experiment: HFD-induced obese mice
Type: in vivo, C57BL/6J male mice
Conditions: HFD-fed mice
Procedure, shortened: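 Male C57BL/6J mice, 5 weeks old, SPF, 12 h light/dark cycle, were fed high-fat diet. After 10 weeks they were randomised to daily gavage with vehicle, test compound (25 or 50 mg/kg) or reference ACC inhibitor (50 mg/kg) to week 22, with food intake and weight recorded weekly. Liver read-outs: H&E, Oil red O, sirius red, F4/80 immunofluorescence, α-SMA IHC, qPCR (ΔΔCt, 18S) and Western blot (β-actin).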

## Cc1nc2ccc(C(=O)N3CCC4(CC3)CC(=O)c3c(cnn3C(C)C)C4)cc2[nH]1 [PF-05175157]
50 mg/kg ig daily
  activation of macrophages (liver F4/80): failed to prevent
Ig daily, sirius red staining
  Col1a1 gene expression and collagen accumulation in the liver: not observed
